# An excerpt weighted towards active compounds, which were near 2.4% of everything screened.
# TDP2 absorb = human TDP2 enzyme inhibitors, primary screen, biochemical, epi absorbance, recombinant enzyme. Tyrosyl-DNA phosphodiesterase 2 (Homo sapiens), O95551. T5PNP hydrolysis, p-nitrophenol absorbance 415 nm. inhibition, % at 12.8 µM. 0.34% of 370,000 active. AID 720702, 2013;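 active = inhibition above the mean of all tested compounds plus 3 SD, set per campaign, cut at about 25% in these data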;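 note: 0% = DMSO with enzyme and 100% = buffer with substrate but no TDP2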
#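 Incubation: 2 h at 37 °C; Test system: recombinant human TDP2; Quantity: enzyme 120 nM; Read-out basis: percent inhibition; Medium: 50 mM Tris-HCl pH 7.5 with Mg2+, KCl, DTT, BSA; Repeats: single replicate; Compound: 12.8 µM single point, 1% DMSO; Signal: epi absorbance; Reagent: 5 mM T5PNP chromogenic substrate; Benchmarks: no-enzyme high, DMSO-plus-enzyme low.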
# SIAE primary = human SIAE inhibitors, primary screen, biochemical, fluorescence polarization, FP-Rh probe, 1536-well HTS. Sialate O-acetylesterase (Homo sapiens), Q9HAT2. SIAE FP-Rh probe binding. inhibition, % at 9.66 µM. 0.69% of 370,000 active;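 active = inhibition above a cutoff: mean of compounds within the control limits plus 3 SD of those, cut at about 17% in these data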;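 note: 0% = plate median of compound wells and 100% = probe without SIAE protein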
# Apaf-1 inh = inhibitors of human Apaf-1 apoptosome, primary screen, biochemical, DEVD-Rh110 fluorescence, uHTS; Apoptotic protease-activating factor 1 (Homo sapiens), O14727; reconstituted apoptosome caspase-3 activity; inhibition, % at 20 µM; 0.71% of 330,000 active; AID 489030, 2010; active = inhibition of at least 40% at 20 µM;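 note: plate controls were DMSO wells for no effect and DEVD-CHO caspase inhibitor wells for full effect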
#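 Assay system – apoptosome proteins · Medium – Hepes buffer, pH 7.5 · Also added – cytochrome c with DEVD-Rh110 · Timing – 30 min compound preincubation, 50 min activation, room temperature · Detection – Rh110 fluorescence, excitation 480 nm, emission 540 nm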
# GSTO1 inh = inhibitors of recombinant GSTO1, primary screen, counter-screen for RBBP9 inhibitor project, biochemical, fluorescence polarization; Glutathione S-transferase omega-1 (Homo sapiens), P78417; activity-based probe fluorescence polarization; inhibition, % at 5.96 µM; 1.1% of 300,000 active;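 active = inhibition above the campaign mean inhibition plus 3 SD, cut at about 35% in these data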;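 note: 0% = GSTO1-1 with DMSO and 100% = wells lacking GSTO1-1 enzyme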
# PAD4 FP inh = human PAD4 inhibitors, primary screen, biochemical, fluorescence polarization, 1536-well format; inhibition, % at 6.36 µM; 0.41% of 330,000 active; Protein-arginine deiminase type-4 (Homo sapiens), Q9UM07; AID 485272, 2010; recombinant PAD4, RCA probe fluorescence polarization;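 active = percent inhibition above a cutoff equal to the mean of all tested compounds plus 3 SD, cut at about 15% in these data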;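 note: 0% = PAD4 with RCA probe and DMSO and 100% = probe without PAD4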
# Target sequence (Q9UM07 whole entry, looked up): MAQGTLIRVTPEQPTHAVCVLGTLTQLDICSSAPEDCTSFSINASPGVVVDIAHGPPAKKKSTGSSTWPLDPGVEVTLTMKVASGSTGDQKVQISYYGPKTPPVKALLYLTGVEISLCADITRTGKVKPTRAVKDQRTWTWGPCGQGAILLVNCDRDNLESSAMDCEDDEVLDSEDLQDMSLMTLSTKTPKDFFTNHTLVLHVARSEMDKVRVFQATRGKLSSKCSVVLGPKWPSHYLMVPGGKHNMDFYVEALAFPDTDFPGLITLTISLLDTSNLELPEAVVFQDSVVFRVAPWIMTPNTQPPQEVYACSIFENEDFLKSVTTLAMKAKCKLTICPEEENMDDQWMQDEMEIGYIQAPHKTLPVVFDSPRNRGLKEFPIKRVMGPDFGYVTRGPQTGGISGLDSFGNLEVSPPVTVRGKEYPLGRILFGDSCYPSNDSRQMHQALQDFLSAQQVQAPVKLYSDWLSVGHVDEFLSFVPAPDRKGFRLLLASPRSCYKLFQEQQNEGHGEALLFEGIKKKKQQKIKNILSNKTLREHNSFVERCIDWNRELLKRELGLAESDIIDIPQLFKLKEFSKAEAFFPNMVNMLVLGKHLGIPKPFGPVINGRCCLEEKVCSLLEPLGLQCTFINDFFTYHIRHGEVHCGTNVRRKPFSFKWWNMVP
# TCR CD3 inh = inhibitors of human TCR-CD3 interaction, primary screen, biochemical, fluorescence, TAMRA-labeled TCR probe; AID 651800, 2012; inhibition, % at 9.4 µM; T-cell receptor (TCR); 0.37% of 360,000 active; in the data active = inhibition above about 19%;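 note: recombinant mutant TCR 2C K166C tagged with TAMRA read by polarization; 0% = receptor in buffer alone and 100% = receptor with positive control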
# GSTO1 inh conf = GSTO1 inhibitor hit confirmation, counter-screen for RBBP9 inhibitor project, biochemical, fluorescence polarization, triplicate; shares compounds with GSTO1 inh; inhibition, % at 5.96 µM; 54% of 2,400 active; AID 2176, 2009; recombinant GSTO1, probe fluorescence polarization;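 active = inhibition above the primary screen's cutoff, its mean inhibition plus 3 SD, cut at about 35% in these data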;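 note: loss of polarization as inhibitors block binding of rhodamine sulfonate ester activity probe; 0% = GSTO1 with DMSO and 100% = wells lacking GSTO1 enzyme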
# GSTO1 ABPP inh = inhibitors of purified human GSTO1, late-stage follow-up, biochemical, gel ABPP, SE-Rh probe, percent inhibition. shares compounds with GSTO1 inh. recombinant GSTO1, gel ABPP SE-Rh probe fluorescence. inhibition, % at 1 µM. 30% of 130 active;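 active = inhibition of the enzyme GSTO1 above about 75%, limit read from the data; inactive = inhibition below that limit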
# Active calls of the source: *; / = no result shown.
SMILES,TDP2 absorb,SIAE primary,Apaf-1 inh,GSTO1 inh,PAD4 FP inh,TCR CD3 inh,GSTO1 inh conf,others
COc1cc2c(ccc3cc(OC)c(OC)c(O)c32)cc1O,8,17,-21,55*,-2,39*,45*,
CN1c2ccccc2N(C)C1(C)c1ccccc1,10,11,/,50*,-4,18,7,
CCN(CC)c1ccc(NC2=C(Cl)C(=O)c3ccccc3C2=O)cc1,/,/,/,83*,-2,/,84*,
O=C1C=C(NCCN2CCOCC2)C(=O)c2cnccc21,/,/,/,84*,41*,/,82*,
CCCCCCCN(C(=O)CCl)c1ccccc1C,-8,2,12,101*,6,-3,96*,GSTO1 ABPP inh=68
Cc1cc(O)c(-c2cc(O)c(C)cc2O)cc1O,18,10,3,82*,-1,5,8,
Oc1ccc2ccccc2c1CN1CCN(C/C=C/c2ccccc2)CC1,4,14,30,1,-1,-11,/,
COC(=O)CCCC1=CC2=C(c3ccccc3)C(=O)C(C)(OC(=O)C3CCCC3)C(=O)C2=CN1C1CCCCC1 (stereo not drawn),5,7,27,38*,-5,-6,17,
O=C(/C=C/c1ccc(Cl)cc1)NCCc1ccccc1,0,-6,-3,0,-1,-4,/,
O=C(O)c1ccc(-n2[nH]c3c(c2=O)CCCC3)cc1,7,-2,2,6,0,2,/,
COc1ccc(-c2[nH]ncc2CN2CCN(Cc3cccs3)CC2)cc1F,2,-2,-11,72*,0,-7,4,
c1ccc(-c2ccc(C3=Nn4c(Cn5nnc6ccccc65)nnc4SC3)cc2)cc1,-4,-27,27,56*,-7,0,-9,
CC(=O)c1ccc(NC(=O)c2noc(C(C)C)c2[N+](=O)[O-])cc1,4,-2,-127,4,-1,1,/,
O=C(O)c1cccc(N2C(=O)c3cc([N+](=O)[O-])cc4cc([N+](=O)[O-])cc(c34)C2=O)c1,7,7,-6,71*,42*,2,40*,
C[C@H]1COc2c3ccc(I)cc3nn21,9,3,/,/,/,/,/,
S=C1NCN(Cc2cccnc2)CN1c1cccc(Cl)c1,0,3,-6,1,2,0,/,
CC(CCc1ccccc1)NC(=O)COC(=O)C1CCC(C(C)(C)C)CC1 (stereo not drawn),-1,4,31,42*,1,-2,31,
Cc1cc(N2C(=O)C(O)=C(C(=O)c3cc4ccccc4o3)C2c2ccc([N+](=O)[O-])cc2)no1 (stereo not drawn),0,1,0,-57,-5,0,/,
O=C(NCC(=O)N1CCCCCCC1)c1ccc(Cl)cc1,8,5,1,/,-4,5,/,
CCOC(=O)c1sc(NC(C)=O)c(C(=O)OCC)c1C,7,-3,4,1,-1,11,/,
CC(C)(C)c1cc[n+](C2=C([O-])c3ccccc3C(=O)/C2=N\S(=O)(=O)c2cccs2)cc1,12,11,35,80*,2,-1,89*,
Oc1cccc(/C=N/NC(=S)Nc2cccnc2)c1O,2,14,/,79*,0,0,27,
O=C(N/N=C/c1ccoc1)c1ccccc1,-1,3,-2,15,-2,1,/,
CC(C)c1nc(NCC2CCCO2)c(C#N)c2c1COC(C)(C)C2 (stereo not drawn),-2,4,5,5,4,-1,/,
CCOC(=O)CC1CCCCN1Cc1cn(C)nc1-c1ccc2c(c1)OCCO2 (stereo not drawn),9,-1,1,0,-4,4,/,
SMILES,TDP2 absorb,SIAE primary,Apaf-1 inh,GSTO1 inh,PAD4 FP inh,TCR CD3 inh,GSTO1 inh conf,others
O=C(CSc1nnc(-c2ccncc2)o1)Nc1cc(Cl)ccc1C(=O)O,3,-1,-4,/,3,-6,/,
O=C(CCl)Nc1cccc(Oc2ccccc2)c1,7,9,-6,71*,3,-7,97*,
O=C(Nc1ccc(F)c(F)c1)c1ccc(-n2cncn2)c([N+](=O)[O-])c1,-1,4,-7,/,-3,11,/,
CCOc1cc(N2CCOCC2)c(OCC)cc1NC(=O)COC(=O)[C@@H]1CCCN1S(=O)(=O)c1ccccc1F,1,2,5,80*,-1,4,80*,
CC(=O)Nc1cc2c(=O)n(Cc3ccccc3)c(C)nc2cc1N1CCOCC1,-11,2,-6,2,-5,7,/,
COc1cc(C#Cc2c(-c3cncn3C)n(C)c3ccc(-c4cnc(N5CCOCC5)nc4)cc23)cc(OC)c1,-7,-32,33,/,0,2,/,
CC(C)(C)NC(=O)C(C1CC1)n1c(=O)c(-c2ccco2)nc2ccccc21 (stereo not drawn),8,3,/,/,/,0,/,
O=C(CNC(=O)c1ccco1)N=Nc1c(O)[nH]c2ccc([N+](=O)[O-])cc12,15,0,5,50*,-7,-1,62*,
Cc1ccc(C)c(NC(=O)CSc2nnc(-c3n[nH]c4ccccc34)o2)c1,-2,3,11,39*,-4,2,29,
COc1ccc2[nH]c3c(c2c1)CCN1C(=O)C(CC(=O)NCC24CC5CC(CC(C5)C2)C4)C[C@H](C(=O)N2CCOCC2)[C@@]31C (stereo partly drawn),4,0,17,/,4,-3,/,
COc1ccc(-n2nc3c(c2NC(=O)CCl)CSC3)cc1,-1,6,12,88*,-2,2,92*,
O=[N+]([O-])c1cc([N+](=O)[O-])c2cccnc2c1Oc1ccccc1O,-6,0,/,50*,4,-4,6,
Cc1sc(NC(=O)CCl)c(C(=O)c2ccccc2)c1C,-12,-2,24,74*,0,6,97*,
CCc1ccc(NC(=O)COC(=O)CC2CCCC2)cc1,3,4,10,/,3,-4,/,
CC(=NCCCn1ccnc1)c1c(-c2ccccc2)[nH]n(-c2nc3ccccc3s2)c1=O,-4,2,22,57*,1,-3,5,
